In the library only some 2.3% were active in any assay of this set; here they are far more common.
TAAR1 antag: human TAAR1 antagonism; CHO RD-HGA16 TAAR1, Fluo-8 calcium fluorescence, antagonist; actives 1.5% (n = 360,000); inhibition, % at 3 µM; AID 624466; Q96RJ0;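 active = inhibition above a per-plate cutoff, the mean inhibition of test compounds on that plate plus 3 SD, cut at about 49% in these data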;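 note: 0% = DMSO plus EC80 beta-PEA response and 100% = DMSO alone without agonist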
Target sequence (Q96RJ0 whole entry, looked up): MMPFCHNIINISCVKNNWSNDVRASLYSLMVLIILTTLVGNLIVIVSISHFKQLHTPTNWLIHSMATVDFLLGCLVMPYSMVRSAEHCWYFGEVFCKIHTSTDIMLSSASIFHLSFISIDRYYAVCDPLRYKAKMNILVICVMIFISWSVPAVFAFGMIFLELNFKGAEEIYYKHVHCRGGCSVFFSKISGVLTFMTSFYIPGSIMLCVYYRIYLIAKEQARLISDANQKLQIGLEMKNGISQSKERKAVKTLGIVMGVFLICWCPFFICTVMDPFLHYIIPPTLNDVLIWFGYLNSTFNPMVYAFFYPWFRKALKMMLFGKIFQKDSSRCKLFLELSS
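Test system: RD-HGA16 CHO cells with stable hTAAR1 and Gα16 / Probe or stimulus: EC80 β-phenethylamine stimulus / Times: seeding 17-24 h prior, 75-min 37 °C, 30-min RT dye loading / Detection: Fluo-8 calcium-sensitive fluorescence / Read-out basis: % inhibition scaled between DMSO and EC80 PEA controls / Repeats: singlicate, one well per test compound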
TAAR1 ag: human TAAR1 agonism | Q96RJ0 | CHO RD-HGA16 TAAR1, Fluo-8 calcium fluorescence; vehicle wells 0%, saturating PEA agonist 100% | activation, % at 3 µM | actives 0.99% (n = 360,000) | AID 624467;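 active = activation above the mean activation of all test compounds in the run plus 3 SD, cut at about 38% in these data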
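Benchmarks: low control DMSO, high control PEA (EC100); System: CHO RD-HGA16 cells carrying human TAAR1 plus Gα16; Detection: Fluo-8 fluorescence, 5 s baseline then 140 s kinetic read; Schedule: 17-24 h plating, Fluo-8 75 min 37 °C, 30 min RT; Read-out basis: % activation from peak over basal fluorescence ratio, DMSO-to-PEA scaled.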
OXTR potentiator: potentiates the human oxytocin receptor response; P30559; CHO-OTR cells, Fluo-8 calcium fluorescence, potentiator mode; 0% = oxytocin EC15, 100% = EC100; activation, % at 3 µM; actives 0.061% (n = 320,000);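 active = activation above that plate's cutoff, the mean activation of tested compounds plus 3 SD, cut at about 6.6% in these data, passing the limit was not always enough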;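 note: 100% uses oxytocin at 75 nM as the full agonist control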
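test system = CHO-OTR cells, human receptor | compound = single-point 3.0 µM | schedule = 6 min compound pre-incubation at room temperature, 100 s kinetic read | signal = Fluo-8 no-wash calcium dye fluorescence, excitation 470-495 nm, emission 515-575 nm | repeats = single well per compound, singlicate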
OXTR agonist: activates the human oxytocin receptor; CHO-OTR cells, Fluo-8 calcium fluorescence; normalized: DMSO 0%, oxytocin 100%; activation, % at 3 µM; actives 0.32% (n = 320,000);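 active = activation above the mean of all tested compounds plus 3 SD, cutoff set per screening run, cut at about 20% in these data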;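 note: peak over basal fluorescence ratio from a 100 s FLIPR kinetic read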
V1R ag counter: activates human V1a receptor in oxytocin agonist counter-screen. P37288. actives 0.25% (n = 320,000). AID 2797. CHO-V1R cells, Fluo-8 calcium fluorescence, agonist mode; 0% DMSO, 100% 3 nM vasopressin. activation, % at 3 µM;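 active = activation above the mean activation of all tested compounds plus 3 SD, per screening run, cut at about 20% in these data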;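 note: signal is peak over basal fluorescence ratio across a 100 second FLIPR read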
* marks the source's active call; other numbers are inactive results; / = no result given.

SMILES	TAAR1 antag	TAAR1 ag	OXTR potentiator	OXTR agonist	V1R ag counter
CC1(c2ccc(OC(F)F)cc2)NC(=O)N(CC(=O)Nc2ccc(S(N)(=O)=O)cc2)C1=O (centres undefined)	-4	8	-14	-1	0
O=C(CN1C(=O)COc2ccccc21)NCc1ccccn1	5	5	-8	0	1
O=C(O)c1ccc(N2CCc3ccccc32)c([N+](=O)[O-])c1	-13	0	5	0	0
COc1ccc(NC(=O)c2cc(-c3ccncc3)nc3ccc(Br)cc23)cc1OC	53*	15	-14	4	2
c1ccc(CNc2nc(NCc3ccccc3)c3sccc3n2)cc1	104*	74*	/	/	/
C[C@@H]1CN([C@H](C)CO)C(=O)CCCn2cc(nn2)CO[C@H]1CN(C)S(=O)(=O)c1ccc(Cl)cc1	6	1	/	/	/
CCCCOC(=O)CCn1c(=S)oc2ccccc21	25	44*	-5	-2	-1
O=C1CC(N2CCN(c3ccc(O)cc3)CC2)C(=O)N1Cc1cccs1 (centres undefined)	5	3	-14	2	1
CC(=O)c1ccc(N2CCN(C(=O)c3cc4c(C)nc5ccccc5c4o3)CC2)cc1	3	10	-12	4	5
c1ccc(OCCNc2ccn3nc(-c4ccc(OCCN5CCOCC5)cc4)cc3n2)cc1	61*	20	/	/	/
O=C(COC(=O)[C@H](Cc1ccccc1)N1C(=O)c2ccccc2C1=O)Nc1ccc2c(c1)OCO2	56*	15	-17	-1	0
NCC12CC3CC(C1)CC(c1ccc(Br)cc1)(C3)C2	22	42*	-16	18	9
O=C(c1coc(=O)c(Br)c1)N1CCC(C(O)(c2ccccc2)c2ccccc2)CC1	-12	3	3	0	1
CCN(CC)S(=O)(=O)c1cccc(C(=O)/C=C2/N(C)c3ccccc3C2(C)C)c1	59*	1	-11	0	0
CC(C)(C)c1ccc(OCc2ccc(C(=O)NCc3cccnc3)o2)cc1	53*	16	-17	10	11
NC(N)=N/N=C/c1ccc(Cl)c(Cl)c1	-25	39*	-5	4	1
O=C(Cn1cc([N+](=O)[O-])ccc1=O)N1CCCc2ccccc21	7	0	2	0	0
O=C1C2CC=C(Cl)CC2C(=O)N1CCCCCCN1C(=O)C2CC=C(Cl)CC2C1=O (centres undefined)	22	41*	-10	8	8
CCN(CC)c1ccc(-c2c(C#N)c(N)nc(OC)c2C#N)cc1	57*	33	-10	5	4
CC(C)(C)c1ccc(OCCC(=O)OCC(=O)N2c3ccccc3NC(=O)C2(C)C)cc1	93*	9	-12	0	3
CC(C)N1CCN(c2ccc(OCC3COC(Cn4cncn4)(c4ccc(Cl)cc4Cl)O3)cc2)CC1 (centres undefined)	61*	20	/	/	/
CC1CC(C)(C)CC2(C1)NC(=O)N(CC(=O)OCc1ccc(Br)cc1)C2=O (centres undefined)	23	41*	-10	-1	-1
CCN(CC)S(=O)(=O)c1ccc(OC(C)C)c(NC(=O)c2c3c(nc4ccccc24)CCN(Cc2ccccc2)C3)c1	55*	11	-17	1	2
O=C(CCc1ccccc1)NNC(=S)NCCc1ccccc1	2	3	-7	-1	0
N#C/C(=C/c1ccc(N2CCOCC2)o1)C(=O)Nc1ccccc1	34	56*	/	/	/
CCOC(=O)CSc1ccc2ccccc2n1	-15	1	3	0	-1
O=C(NCCn1cc(SCc2ccccc2)c2ccccc21)c1ccccc1F	64*	1	-10	-1	1
COc1ccc(-c2cc(C(=O)N3CCN(c4ncccn4)CC3)c3ccccc3n2)cc1OC	57*	13	4	-2	3
CC(=O)c1c(C)[nH]c(C(=O)OCC(=O)Nc2cc(Cl)ccc2[N+](=O)[O-])c1C	51*	16	-17	11	9
Cc1cccc(N2C(=NC(=O)c3ccccc3)SC3CS(=O)(=O)CC32)c1 (centres undefined)	-5	2	-3	0	1
